Activity calls are given as the source filed them. No cut-off for these calls is given here.
What was measured:
[1] = tested on: Rattus norvegicus; test: Induction of rotation in rat with unilateral denervation of caudate nucleus at 0.25 mg/kg, sc; format: functional, organism-based; parameters: dose 0.25 mg/kg
Summary of the method: (§1)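 Rats given a unilateral 6-hydroxydopamine injection into the substantia nigra. Compounds dosed subcutaneously and the rotations they induced were counted. Apomorphine served as the reference.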

[2] = tested on: Columbidae; test: Inhibition of apomorphine-induced pecking in pigeon at 3 umol/kg; format: functional
Summary of the method: (§2)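 Pigeons. Compounds given intramuscularly at up to 4 mg/kg to test induction of pecking. Antagonism of pecking induced by apomorphine (1.62 μM/kg) was also tested, and ED50 values were estimated.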

[3] = tested on: Rattus norvegicus; test: Induction of rotation in rat with unilateral denervation of caudate nucleus at 1 mg/kg, sc; format: functional, organism-based; parameters: dose 1 mg/kg; summary of the method: as §1
[4] = species: Rattus norvegicus; test: Toxicity in Sprague-Dawley rat assessed as sniffing at 50 ug injection into nucleus accumbens; format: organism-based; settings: in vivo, other
Summary of the method: (§3)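 Male Sprague-Dawley rats (250 ± 25 g) with stereotaxic guide cannulae aimed at the nucleus accumbens. Tested 10–14 days after surgery with a bilateral 1 μL infusion over 60 s; each rat used once and placement checked histologically. Locomotion counted by photocell cage. Stereotypy scored, where 3–4 = biting, gnawing or licking. Pretreatments given ip: α-methyl-p-tyrosine 250 mg/kg 6 h before, or haloperidol 0.1, propranolol 5 or aceperone 2.5 mg/kg 30 min before.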

[5] = Toxicity in pigeon assessed as pecking; settings: columbidae; summary of the method: as §2
[6] = species: Felis catus; test: Inhibition of field stimulation-induced positive chronotrophic response in cat atria; format: functional; settings: Cardiac atrium
[7] = species: Canis lupus familiaris; test: Inhibition of electric stimulated dog right cardioaccelerator nerve; format: functional
Summary of the method: (§4)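 Dog cardioaccelerator nerve preparation under barbital (200 mg/kg) anaesthesia. Compounds given intravenously up to 1.0 mg/kg. Positive chronotropic responses read by cardiometer, with blood pressure taken from the right femoral artery.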

[8] = species: Rattus norvegicus; test: Toxicity in Sprague-Dawley rat assessed as locomotor hyperactivity treated bilateral injection into nucleus accumbens at 50 ug; format: organism-based; settings: in vivo, other; summary of the method: as §3
[9] = tested on: Mus musculus; test: Toxicity in albino B.K.W mouse assessed as circling behaviour at 20 to 80 mg/kg, sc; format: organism-based; parameters: dose 20-80 mg/kg, route subcutaneous; settings: in vivo
Summary of the method: (§5)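 Mice dosed subcutaneously at 20, 40 and 80 mg/kg in 1 mL/kg, doses as free base. Climbing scored as all four paws on the wire, giving a climbing index (% time over 30 min after the first climb) and the maximum time of a single climb. Circling was tested in mice with a unilateral caudate-putamen electrolesion, pre-selected for circling of 7 or more revolutions/2 min in response to apomorphine. Stereotypy was also recorded.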

[10] = tested on: Canis familiaris; test: Toxicity in dog assessed as emesis at 2 mg/kg, sc; format: organism-based, Canis lupus familiaris; parameters: dose 2 mg/kg, route subcutaneous; settings: in vivo
Summary of the method: (§6)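 Unanaesthetised dogs. For emesis, compound given sc and dogs watched 45 min for an emetic response. For antagonism, compound given sc and apomorphine 100 μg/kg 15 min later.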

[11] = tested on: Mus musculus; test: Toxicity in albino B.K.W mouse assessed as stereotyped behaviour at 20 to 80 mg/kg, sc; format: organism-based; parameters: dose 20-80 mg/kg, route subcutaneous; settings: in vivo; summary of the method: as §5
[12] = tested on: Canis familiaris; test: Inhibition of apomorphine-induced emesis in dog at 2 mg/kg, sc; format: functional, organism-based; parameters: dose 2 mg/kg; settings: Canis lupus familiaris; summary of the method: as §6
[13] = species: Felis catus; test: Inhibition of field stimulation-induced positive ionotrophic response in cat atria; format: functional; settings: Cardiac atrium
[14] = tested on: Mus musculus; test: Toxicity in albino B.K.W mouse assessed as climbing behaviour at 20 to 80 mg/kg, sc; format: organism-based; parameters: dose 20-80 mg/kg, route subcutaneous; settings: in vivo; summary of the method: as §5
[15] = tested on: Mus musculus; test: Toxicity in albino B.K.W mouse assessed as stereotyped head and limb movement at 40 to 80 mg/kg, sc; format: organism-based; parameters: dose 40-80 mg/kg, route subcutaneous; settings: in vivo; summary of the method: as §5
[16] = tested on: Canis familiaris; test: Increase in resting heart rate in dog at 0.5 mg/kg, iv by cardiotachometer; format: functional, organism-based; parameters: dose 0.5 mg/kg; settings: Canis lupus familiaris
Summary of the method: (§7)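 Anaesthetised dog (barbital 200 mg/kg). Compounds given intravenously, highest dose tested 1.0 mg/kg. Blood pressure recorded from the right femoral artery and heart rate by cardiometer. Resting heart rate, blood pressure and positive chronotropic responses were assessed after dosing. Doses calculated as free base.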

[17] = tested on: Columbidae; test: Inhibition of apomorphine-induced pecking in pigeon; format: functional; summary of the method: as §2
[18] = species: Rattus norvegicus; test: Toxicity in Sprague-Dawley rat assessed as gnawing up to 50 ug injection into nucleus accumbens; format: organism-based; settings: in vivo, other; summary of the method: as §3
[19] = species: Rattus norvegicus; test: Toxicity in Sprague-Dawley rat assessed as biting up to 50 ug injection into nucleus accumbens; format: organism-based; settings: in vivo, other; summary of the method: as §3
[20] = tested on: Canis familiaris; test: Increase in blood pressure in dog at 0.5 mg/kg, iv by cardiotachometer; format: functional, Canis lupus familiaris; summary of the method: as §7
[21] = species: Rattus norvegicus; test: Toxicity in Sprague-Dawley rat assessed as licking up to 50 ug injection into nucleus accumbens; format: organism-based; settings: in vivo, other; summary of the method: as §3
[22] = tested on: Canis familiaris; test: Increase in heart rate in dog at 1 mg/kg, iv by cardiotachometer; format: functional, organism-based; parameters: dose 1 mg/kg; settings: Canis lupus familiaris; summary of the method: as §7
[23] = species: Rattus norvegicus; test: Toxicity in Sprague-Dawley rat assessed as sniffing at 12.5 to 50 ug injection into nucleus accumbens; format: organism-based; settings: in vivo, other; summary of the method: as §3
[24] = tested on: Canis familiaris; test: Increase in ionotrophic response in iv dosed dog following field stimulation assessed as minimum effective dose by cardiotachometer; format: functional, Canis lupus familiaris; parameters: unit not given here; summary of the method: as §4
[25] = tested on: Canis familiaris; test: Increase in ionotrophic response in dog following field stimulation at 1 mg/kg, iv by cardiotachometer; format: functional, organism-based; parameters: dose 1 mg/kg; settings: Canis lupus familiaris; summary of the method: as §4
[26] = tested on: Rattus norvegicus; test: Induction of rotation in rat with unilateral denervation of caudate nucleus at 4 mg/kg, sc; format: functional, organism-based; parameters: dose 4 mg/kg; summary of the method: as §1
[27] = species: Rattus norvegicus; test: Toxicity in Sprague-Dawley rat assessed as hyperactivity treated intra-accumbens injection pretreated with haloperiodol; format: organism-based; settings: in vivo, other; summary of the method: as §3
[28] = species: Rattus norvegicus; test: Toxicity in Sprague-Dawley rat assessed as hyperactivity treated intra-accumbens injection pretreated with aceperone; format: organism-based; settings: in vivo, other; summary of the method: as §3
[29] = tested on: Canis familiaris; test: Increase in resting heart rate in dog at […], iv by cardiotachometer; format: functional, organism-based; settings: Canis lupus familiaris; summary of the method: as §7
[30] = species: Rattus norvegicus; test: Toxicity in Sprague-Dawley rat assessed as hyperactivity treated intra-accumbens injection; format: organism-based; settings: in vivo, other; summary of the method: as §3
[31] = tested on: Canis familiaris; test: Increase in blood pressure in dog at 30 ug/kg, iv by cardiotachometer; format: functional, Canis lupus familiaris; summary of the method: as §7
[32] = species: Rattus norvegicus; test: Toxicity in Sprague-Dawley rat assessed as hyperactivity treated intra-accumbens injection pretreated with alpha-methyl-p-tyrosine; format: organism-based; settings: in vivo, other; summary of the method: as §3
[33] = species: Rattus norvegicus; test: Toxicity in Sprague-Dawley rat assessed as hyperactivity treated intra-accumbens injection pretreated with propranolol; format: organism-based; settings: in vivo, other; summary of the method: as §3
[34] = tested on: Canis familiaris; test: Increase in heart rate in dog assessed as beats at 30 ug/kg, iv by cardiotachometer; format: functional, Canis lupus familiaris; summary of the method: as §7
[35] = species: Rattus norvegicus; test: Toxicity in Sprague-Dawley rat assessed as hyperactivity treated bilateral injection into nucleus accumbens; format: organism-based; settings: in vivo, other; summary of the method: as §3
[36] = tested on: Canis familiaris; test: Increase in heart rate in dog assessed as beats at 50 ug/kg, iv by cardiotachometer; format: functional, Canis lupus familiaris; summary of the method: as §7
[37] = tested on: Canis familiaris; test: Increase in blood pressure in dog at 50 ug/kg, iv by cardiotachometer; format: functional, Canis lupus familiaris; summary of the method: as §7
[38] = species: Rattus norvegicus; test: Toxicity in Sprague-Dawley rat assessed as hyperactivity treated bilateral injection into nucleus accumbens at > 6.25 ug; format: organism-based; settings: in vivo, other; summary of the method: as §3

Structure (SMILES) | Activity [5] | inhibition [6] | inhibition [7] | Activity [8] | Activity [9] | Activity [10] | Activity [11] | Activity [12] | inhibition [13] | Activity [14] | Activity [18] | Activity [19] | Activity [21] | Activity [26] | Activity [29] | other results
CN1CCc2cccc3c2[C@H]1Cc1ccc(O)c(O)c1-3 |  |  |  |  |  |  |  |  |  |  |  |  |  |  |  | Activity [1]: Active
COc1cc(CC(C)N)c(OC)cc1C (configuration not stated) |  |  |  |  |  |  |  |  |  |  |  |  |  |  |  | inhibition [2]: Active
C[C@H](N)Cc1ccccc1 |  |  |  |  |  |  |  |  |  |  |  |  |  |  |  | Activity [3]: Active
Br.CCNC(C)Cc1ccc(O)c(O)c1 (racemic) | Non-toxic | inactive | inactive | Toxic | Non-toxic | Non-toxic | Non-toxic | inactive | inactive | Non-toxic |  |  |  |  |  | Activity [4]: Toxic
Br.CCN(CC)C(C)Cc1ccc(O)c(O)c1 (racemic) | Non-toxic | inactive | inactive | Toxic | Non-toxic | Non-toxic | Non-toxic | inactive | inactive | Non-toxic | Non-toxic | Non-toxic | Non-toxic |  |  | Activity [15]: Toxic; Activity [16]: inactive; inhibition [17]: Active; Activity [20]: <=10 mmHg
Br.CCCN(CCC)C(C)Cc1ccc(O)c(O)c1 (racemic) | Non-toxic | inactive | inactive | Toxic | Non-toxic | Non-toxic | Non-toxic | inactive | inactive | Non-toxic |  |  |  | inactive |  | Activity [16]: inactive; Activity [22]: Active; Activity [23]: Toxic; MED [24]: 20; Activity [25]: Active; Activity [20]: <=10 mmHg
Br.CCCNC(C)Cc1ccc(O)c(O)c1 (racemic) | Non-toxic | inactive | inactive |  | Non-toxic | Non-toxic | Non-toxic | inactive | inactive | Non-toxic | Toxic | Toxic | Toxic | inactive | Active | Activity [27]: Non-toxic; Activity [28]: Toxic; Activity [30]: Toxic; Activity [31]: 35%; Activity [32]: Non-toxic; Activity [33]: Toxic; Activity [34]: 35 bpm; Activity [35]: Toxic
Br.CC(Cc1ccc(O)c(O)c1)N(C)C (racemic) | Non-toxic | inactive | inactive | Non-toxic | Non-toxic | Non-toxic | Non-toxic | inactive | inactive | Non-toxic | Non-toxic | Non-toxic | Non-toxic |  | Active | Activity [36]: 50 bpm; Activity [37]: 80%
Br.CC(N)Cc1ccc(O)c(O)c1 (racemic) | Non-toxic | inactive | inactive |  | Non-toxic | Non-toxic | Non-toxic | inactive | inactive | Non-toxic |  |  |  | inactive | Active | Activity [27]: Non-toxic; inhibition [17]: Active; Activity [23]: Toxic; Activity [28]: Toxic; Activity [38]: Toxic; Activity [30]: Toxic; Activity [36]: 50 bpm; Activity [37]: 80%; Activity [32]: Non-toxic; Activity [33]: Toxic
